Reference: ChEMBL document CHEMBL1144484, “High selective leishmanicidal activity of 3-hydroxy-2-methylene-3-(4-bromophenyl)propanenitrile and analogous compounds” (Eur J Med Chem, 2007)

Columns and labels:
Leishmania amazonensis [1] = test: Antileishmanial activity against GFP tagged Leishmania amazonensis Josefa promastigote at 50 uM; format: functional
In short: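 Triplicate wells of 10⁵ GFP-transfected promastigotes in DMEM with 5% serum and 1% DMSO, with compound, held 72 h at 27 °C. Fluorescence intensity read on a plate fluorometer. Results given as percent inhibition, mean of triplicates with SD.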

[2] = tested on: Peritoneal macrophage cell; test: Effect on nitric oxide production in mouse peritoneal macrophages at 50 uM after 48 hrs; format: functional
In short: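 Supernatants from mouse peritoneal macrophage cultures incubated 48 h with compound. Nitrite measured by a modified Griess method. IFN-gamma at 10 U/ml served as positive control. Triplicate means.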

Leishmania amazonensis [3] = test: Antileishmanial activity against GFP tagged Leishmania amazonensis Josefa amastigote infected mouse peritoneal macrophages at 50 uM after 72 hrs; format: functional
In short: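 GFP L. amazonensis (Josefa)-infected mouse peritoneal macrophages (10⁶ cells, 5 × 10⁶ promastigotes, 4 h at 37 °C), washed, exposed to compound for 72 h in 1% DMSO. Monolayer fluorescence measured. Percent inhibition scaled between untreated infected cells and uninfected macrophages. Vehicle control was 1% DMSO. Triplicate means with SD.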

[4] = Cytotoxicity against mouse peritoneal macrophages assessed as LDH release at 50 uM after 48 hrs; format: cell-based; details: peritoneal macrophage cell
In short: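 Uninfected adherent mouse peritoneal macrophages exposed to compound for 48 h at 37 °C. LDH released into the medium measured with a commercial kit. 2% Triton X-100 set maximum release and 1% DMSO set minimum. Triplicate means with SD.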

Leishmania amazonensis [5] = test: Antiamastigote activity against GFP tagged […] amastigote infected mouse peritoneal macrophages; format: functional, organism-based
In short: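 Mouse peritoneal macrophages (10⁶) infected 4 h at 37 °C with 5 × 10⁶ GFP-expressing L. amazonensis (Josefa) promastigotes, washed, then cultured 72 h with compound in 1% DMSO. Monolayer fluorescence read as parasite growth. Uninfected macrophages set maximum inhibition and untreated infected cells set minimum. IC50 obtained by linear regression.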

Compound | Activity (Leishmania amazonensis [1]) [%] | Activity [2] [µM] | Activity (Leishmania amazonensis [3]) [%] | Activity [4] [%] | IC50 (Leishmania amazonensis [5]) [µM]
C=C(C#N)C(O)c1cc(OC)ccc1OC (stereo unspecified) | 22.3 | -4.9 | 35.3 | 0 | –
C=C(C#N)C(O)c1ccccc1OC (stereo unspecified) | 30 | 0.4 | 14.7 | 6.1 | –
C=C(C(=O)OC)C(O)c1cccnc1 (stereo unspecified) | 39.6 | 0.1 | 8.9 | 13.2 | –
C=C(C#N)C(O)c1ccc([N+](=O)[O-])cc1 (stereo unspecified) | 47 | 5 | 93.9 | 41.7 | –
C=C(C(=O)OC)C(O)c1ccc([N+](=O)[O-])cc1 (stereo unspecified) | 67.3 | -3.7 | 80.6 | 41.6 | –
C=C(C(=O)OC)C(O)c1ccc(C(F)(F)F)cc1 (stereo unspecified) | 67.6 | -3.5 | 89 | 36.2 | 42.8
C=C(C#N)C(O)c1ccc(Br)cc1 (stereo unspecified) | 17.5 | 2.5 | 84.3 | 0 | 12.5
C=C(C#N)C(O)c1ccc(O)c(OC)c1 (stereo unspecified) | 6.6 | -2.3 | 19.7 | 0 | –
C=C(C#N)C(O)c1ccc(C(F)(F)F)cc1 (stereo unspecified) | 62.8 | -4 | 86 | 36.3 | –
C=C(C#N)C(OC(C)=O)c1ccc([N+](=O)[O-])cc1 (stereo unspecified) | 59.3 | 0 | 21.5 | 0 | –
pentostam | 0 | 0 | 35.3 | – | –
C=C(C#N)C(O)c1ccc2c(c1)OCO2 (stereo unspecified) | 25.5 | -2.1 | 9.1 | 0 | –
C=C(C(=O)OC)C(O)c1ccccc1 (stereo unspecified) | 37.6 | -2.1 | 14.4 | 0 | –
C=C(C(=O)OC)C(O)c1ccc(C)cc1 (stereo unspecified) | 32.4 | -3.7 | 28.7 | 0 | –
C=C(C(=O)OC)C(O)c1ccc(F)cc1 (stereo unspecified) | 32.4 | -4.8 | 33.6 | 0 | –
C=C(C#N)C(O)c1ccc2ccccc2c1 (stereo unspecified) | 24 | -7.1 | 95.6 | 26.6 | 11.2
C=C(C#N)C(O)c1ccccc1 (stereo unspecified) | 42.2 | -1.6 | 48.1 | 0 | 49.3
